Compound activity from PubChem BioAssay.
WNV NS2B-NS3 inh – WNV NS2B-NS3 proteinase inhibition; P06935; WNV NS2B-NS3 protease, fluorogenic substrate Ex360/Em465; stronger effect = lower value; z-score (no concentration beside the values); 65,000 compounds, 0.18% hits; AID 577; in the data active means z-score below about -3
DAT uptake mod – human DAT dopamine uptake with cocaine, either direction; LLC-PK1 hDAT cells, [14C]-dopamine uptake with cocaine IC80; actives deviate in either direction; B-score at 10 µM; 110,000 compounds, 1.3% hits; AID 449768;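 active means Z score or B-score, a plate-position-corrected score, falls beyond the plate's 99.7% confidence bounds, in either direction; inactive means both scores lie inside the 99.7% bounds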
Target sequence (Q01959 whole entry, looked up): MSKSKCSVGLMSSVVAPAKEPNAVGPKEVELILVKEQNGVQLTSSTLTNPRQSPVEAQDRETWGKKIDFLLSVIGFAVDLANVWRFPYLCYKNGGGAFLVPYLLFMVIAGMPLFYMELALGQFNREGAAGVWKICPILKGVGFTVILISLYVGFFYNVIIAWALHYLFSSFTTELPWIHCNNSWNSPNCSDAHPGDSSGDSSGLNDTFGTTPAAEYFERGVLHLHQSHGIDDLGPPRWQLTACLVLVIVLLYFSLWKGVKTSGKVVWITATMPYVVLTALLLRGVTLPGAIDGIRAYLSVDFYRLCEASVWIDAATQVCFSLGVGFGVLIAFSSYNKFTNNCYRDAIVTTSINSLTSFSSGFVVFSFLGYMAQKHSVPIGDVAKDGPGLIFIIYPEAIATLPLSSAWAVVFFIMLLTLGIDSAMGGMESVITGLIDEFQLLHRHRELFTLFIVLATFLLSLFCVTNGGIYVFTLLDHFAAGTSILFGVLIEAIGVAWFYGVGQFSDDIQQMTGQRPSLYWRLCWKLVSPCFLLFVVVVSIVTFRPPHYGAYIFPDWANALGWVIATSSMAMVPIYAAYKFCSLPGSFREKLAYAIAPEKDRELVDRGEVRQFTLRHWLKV
D1 allo mod – allosterically modulates the human D1 dopamine receptor | P21728 | HEK293 D1, CRE-luciferase, dopamine EC30 potentiation; actives deviate in either direction | B-score at 10 µM | 58,000 compounds, 5.9% hits | AID 641;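 active means luminescence count or its row- and column-corrected plate score outside the 99.7% band of the plate's sample wells, on either side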
AP ELISA ortho – orthogonal test for alternative complement pathway inhibitors. Human serum alternative complement pathway, LPS-coated ELISA, C3 deposition; tested in compound mixtures. inhibition, % at 5 µM. 62,000 compounds, 0.08% hits. AID 1235;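 active means inhibition above 30% in each of the two pooled mixtures holding the compound, so the lower value exceeds 30%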
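Test system: human serum alternative complement pathway, C3 deposition on LPS-coated wells; also added: Plate-bound LPS; doses: 5 µM per compound in ten-compound mixtures; schedule: 1 h at 37 °C; detection: Anti-C3 ELISA, OD 450 nm; evaluation: percent inhibition of C3 deposition onto LPS; repeats: two pool placements per compound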
D1 mod confirm – D1 receptor (human) allosteric modulation, confirmed; shares compounds with D1 allo mod; HEK293 D1 CRE-luciferase, dopamine EC30 potentiation; stronger effect = higher value; luminescence at 10 µM; 2,200 compounds, 88% hits; AID 642;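 active means luminescence in either of two replicates above the same-plate mean plus 3 SD of the low-dose dopamine control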
D1 no dopamine – activates D1 CRE-luciferase signal without dopamine present; HEK293 D1 CRE-luciferase, luminescence, no dopamine; stronger effect = higher value; shares compounds with D1 allo mod; luminescence at 10 µM; 1,900 compounds, 0.8% hits; in the data active means luminescence above about 3900
Isoprot counter – isoproterenol response counter-screen activity for D1 modulators. shares compounds with D1 allo mod. HEK293 D1 CRE-luciferase, isoproterenol EC30 counter-screen; stronger effect = higher value. luminescence at 10 µM. 2,200 compounds, 63% hits. AID 647;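 active means luminescence in either replicate above plate mean of wells with a partly effective reference agonist dose plus 3 SD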;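 further: isoproterenol raises cAMP through native beta-adrenoceptor Gs so signal bypasses D1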
A number is an active result; - = inactive; . = no result shown. Many of the other results were omitted from the sample, so hits are more common in it than they were.

SMILES	WNV NS2B-NS3 inh	DAT uptake mod	D1 allo mod	AP ELISA ortho	D1 mod confirm	D1 no dopamine	Isoprot counter
O=C(CSc1nnc(CNc2ccccc2)o1)N1CCc2ccccc21	-	-	-	-	.	.	.
COC(=O)CSc1nc2sc(C)c(C)c2c(=O)n1C	-	-	6.1	-	7584	-	2964
COc1ccc(OC)c(NC(=O)CN(c2ccc(OC)c(Cl)c2)S(C)(=O)=O)c1	-	-	4	-	16872	-	4068
CCOC(=O)c1[nH]c(C)c(C(=O)c2cc(F)ccc2F)c1C	-	.	5.7	-	8492	-	5416
COc1cc2c(cc1OC)CN(C(=O)CSc1n[nH]c(N)n1)CC2	-	-	13	-	16292	-	3648
Cc1ccc(Sc2ccc(N)cc2C#N)cc1	.	-	.	.	.	.	.
CC(=O)Nc1cc2c(cc1C(=O)C(C)C)OCCO2	-	-	5.3	-	14100	.	3040
CCOC(=O)c1c(NC(=O)OC)sc(C(=O)N(C)C)c1C	-	-	4.1	-	13484	-	3492
COc1ccc(S(=O)(=O)N(C)CC(=O)Nc2cccc(C(C)=O)c2)cc1Cl	.	-	.	.	.	.	.
O=C(NCCC1=CCCCC1)C1CCN(S(=O)(=O)c2cccc3nsnc23)CC1	-	-	-	-	.	.	.
CCOC(=O)c1nnn(-c2nonc2N)c1CN(CC)c1ccccc1	.	-	.	.	.	.	.
Cc1nc2ncnn2c(C)c1CCC(=O)N1CC(C)CC(C)C1 (stereo unspecified)	.	-	.	.	.	.	.
CC(C)CC(=O)N1CCN(S(=O)(=O)c2ccc3ccccc3c2)CC1	.	-	.	.	.	.	.
Cc1ccc(-c2nnc3c4ccccc4c(C)nn23)cc1S(=O)(=O)N1CCN(CCO)CC1	-	-	-	-	.	.	.
CC(=O)c1sc(NC(=O)c2ccc(Cn3cc(Br)cn3)o2)nc1C	-	-	.	-	.	.	.
CCS(=O)(=O)n1nc(-c2ccccc2)nc1NCc1ccco1	-	-	9.8	-	9056	-	4104
CCc1ccc(NC(=O)N(CCOC)C2CCN(C(C)=O)CC2)cc1	.	-	.	.	.	.	.
COc1cc(C2C(C#N)=C(N)Oc3cc(O)ccc32)cc2c1OCO2 (stereo unspecified)	-	-	4.1	-	11740	-	3432
COc1ccc(C2CNC(=O)C2)cc1OC1CCCC1 (stereo unspecified)	-	-	45	-	20880	.	4172
Cc1c(C(=O)NC(C)C)oc2c1-c1[nH]ncc1CC2	-	-	-	-	.	.	.
COc1ccc(C(=O)N2CCN=C2SCc2cccnc2)cc1OC	-	-	4.8	-	9852	-	4156
COc1ccc(-c2cc(C(F)(F)F)nc(SCC(=O)N3CCOCC3)n2)cc1OC	-	-	23	-	16556	-	5128
CCN1CC=C2C(C#N)=C(N)C(C#N)(C#N)C(c3cc(Cl)ccc3Cl)C2C1 (stereo unspecified)	-	.	-	-	.	.	.
Cc1nn(-c2ccccc2)c(OC(=O)c2cccs2)c1S(=O)(=O)c1ccc([N+](=O)[O-])cc1	.	-	.	.	.	.	.
Oc1c(Cl)cc(Cl)cc1C(C#Cc1ccccc1)N1CCOCC1 (stereo unspecified)	.	-	.	.	.	.	.
SMILES	WNV NS2B-NS3 inh	DAT uptake mod	D1 allo mod	AP ELISA ortho	D1 mod confirm	D1 no dopamine	Isoprot counter
O=C(Nc1cccnc1)c1cnn2cccnc12	-	-	4.6	-	7304	-	2820
COC(=O)c1ccc([C@H](NC(=O)c2ccco2)[C@]2(C)C[C@H]2C2CCCCC2)cc1	.	-	.	.	.	.	.
Cc1ccc(S(=O)(=O)N(CC(O)CN2C(=O)NC(C)(C)C2=O)c2ccccc2)cc1 (stereo unspecified)	.	-	.	.	.	.	.
CC(=O)c1cccc(NC(=O)C2CCCN(S(=O)(=O)c3ccc(F)cc3)C2)c1 (stereo unspecified)	-	-	-	-	.	.	.
c1ccc(Nc2cc(-c3ccccc3)nc3ncnn23)cc1	-	-	7.9	-	15552	-	4008
COCCCn1c2nc3ccccc3nc2c2c(=O)n(CC3CCCO3)cnc21 (stereo unspecified)	-	-	6.4	.	8104	.	-
CCCn1c(/N=C/c2cc(OC)ccc2O)nc2ccccc21	-	-	-	-	.	.	.
NC(=O)CC(NC(=O)Cc1ccc(Br)cc1)c1ccc(NCc2ccc(F)cc2)c([N+](=O)[O-])c1 (stereo unspecified)	.	-	.	.	.	.	.
Cc1ccc(NC(=O)C2CC=CCC2C(=O)N2CCCCC2)cc1 (stereo unspecified)	-	-	-	-	.	.	.
CCc1ccc(-c2nc(CN3CCC(C(=O)N4CCN(c5ccccn5)CC4)CC3)c(C)o2)cc1	-	.	7.1	-	6240	.	2640
Cc1ccc(S(=O)(=O)N2CCN(C(=O)COC(=O)c3cc(C)oc3C)CC2)cc1	-	-	4.3	-	6052	-	-
CCN(CCNC(=O)CC1Oc2ccccc2NC1=O)c1ccccc1 (stereo unspecified)	-	-	3	-	-	-	-
COc1ccc(CC(=O)Nc2nc(C)cs2)cc1OC	-	-	3.9	-	12824	-	3836
CCOC(=O)c1sc(NC(NC(=O)c2ccco2)(C(=O)OC)C(F)(F)F)nc1C (stereo unspecified)	-	-	5.6	-	8940	-	3624
CC(=O)C1=C(O)C(=O)N(c2nccs2)C1c1ccccc1 (stereo unspecified)	.	-	.	.	.	.	.
CC1(C)Cc2c(C#N)c(N3CCCC3)nc(-c3ccco3)c2CO1	-	-	5.3	-	9980	-	-
Cc1nc2ccc(C(C(F)(F)F)(C(F)(F)F)C(F)(F)F)cc2[nH]1	-	-	-	-	.	.	.
CSc1nc2oc3c(c2c2nncn12)CC(C)(C)SC3	-	-	5.7	-	9128	-	-
CCOC(=O)c1sc(NC(=O)CSc2nnc(C)s2)c(C(=O)OCC)c1C	-	-	6.1	-	25484	-	4392
O=[n+]1cc(-c2cccc3ccccc23)n([O-])c2c1CCC2	.	-	.	.	.	.	.
NS(=O)(=O)c1ccc(CCNC2CC(=O)N(CCc3ccccc3)C2=O)cc1 (stereo unspecified)	-	-	2.3	-	-	-	-
CC1CCN(Cc2ccc(NC(=O)CC3Oc4ccccc4NC3=O)cc2)CC1 (stereo unspecified)	-	-	2.8	-	-	-	-
CCCC(=O)Nc1cc2c(cc1C(=O)c1ccccc1)OCCO2	-	-	6.3	-	13204	-	3708
COc1ccc(NC(=O)CN(c2ccc(C)cc2)S(C)(=O)=O)c(OC)c1	-	-	-	-	.	.	.
CC(C)CN(CC(C)C)c1nnc(N)s1	-	.	-	-	.	.	.
SMILES	WNV NS2B-NS3 inh	DAT uptake mod	D1 allo mod	AP ELISA ortho	D1 mod confirm	D1 no dopamine	Isoprot counter
Cn1c(NC(=O)c2ccccc2)c(-c2ccccn2)c(=O)c2ccccc21	.	-	.	.	.	.	.
COc1ccc(C2c3c(-c4cc(Cl)c(C)cc4O)n[nH]c3C(=O)N2Cc2cccnc2)cc1OC (stereo unspecified)	-	3	4.3	-	9304	.	4244
CCCCS(=O)(=O)/C=C\C1C2C=CC(C2)C1S(=O)(=O)CCCC (stereo unspecified)	-	-	-	-	.	.	.
Cc1sc2ncnc(NCCCn3ccnc3)c2c1C	-	-	-	-	.	.	.
CCC(C)(C)n1c(=O)[nH]c2c(c1=O)CCC2	-	3	4.3	-	-	-	-
O=C(Cc1ccccc1)N[C@@H](Cc1ccc(O)cc1)C(=O)O	.	-	.	.	.	.	.
COc1cc(C2C(C#N)=C(N)Oc3cc(N(C)C)ccc32)cc2c1OCO2 (stereo unspecified)	-	-	7.3	-	15056	-	4588
